According to ChEMBL document CHEMBL5058577, “EUbOPEN Chemogenomics Library 2 (Multiplex)” (2022):

Tested on: U2OS
Assay: Multiplex assay against U2OS
Type: toxicity, cell-based
Settings: human
Procedure, shortened: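 Values for tubulin, mitochondrial-mass and membrane-permeability phenotypes are per cents of cells with healthy nuclei. These cells were identified by CellPathfinder machine-learning gating of live cells that had been stained at seeding with Hoechst33342, BioTracker Green Microtubule Cytoskeleton Dye, MitoTracker Red and Annexin V Alexa Fluor 680 and imaged on a CQ1 microscope at 37°C and 5% CO2 after compound addition. The gating first set Hoechst high-intensity objects apart from normal cells, then split normal cells into healthy, pyknosed or fragmented nuclei, and pyknosed cells into mitotic or apoptotic.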

[1] = 12 h, 1 µM, compound concentration 1 uM, replicate 1
[2] = 12 h, 1 µM, compound concentration 1 uM, replicate 2
[3] = 12 h, 10 µM, compound concentration 10 uM, replicate 1
[4] = 12 h, 10 µM, compound concentration 10 uM, replicate 2
[5] = 24 h, 1 µM, compound concentration 1 uM, replicate 1
[6] = 24 h, 1 µM, compound concentration 1 uM, replicate 2
[7] = 24 h, 10 µM, compound concentration 10 uM, replicate 1
[8] = 24 h, 10 µM, compound concentration 10 uM, replicate 2
[9] = 48 h, 1 µM, compound concentration 1 uM, replicate 1
[10] = 48 h, 1 µM, compound concentration 1 uM, replicate 2
[11] = 48 h, 10 µM, compound concentration 10 uM, replicate 1
[12] = 48 h, 10 µM, compound concentration 10 uM, replicate 2

CN1CCN(c2ccc(Nc3c4ccccc4nc4ccccc34)cc2)CC1.Cl.Cl.O
Population Apoptotic (%) [1]: 100% | Population Fragmented Nuclei (%) [1]: 25% | Population Healthy Nuclei (%) [1]: 65% | Population Hoechst High Intensity Objects (%) [1]: 0% | Population Membrane Permeable-Phenotype (%) [1]: 19% | Population Mitochondria Different-Phenotype (%) [1]: 7% | Population Mitotic Cells (%) [1]: 0% | Population Normal (%) [1]: 99% | Population Pyknosed Nuclei (%) [1]: 8% | Population Tubulin-Different-Phenotype (%) [1]: 17% | Total Cell Count [1]: 193 | Population Apoptotic (%) [2]: 87% | Population Fragmented Nuclei (%) [2]: 23% | Population Healthy Nuclei (%) [2]: 69% | Population Membrane Permeable-Phenotype (%) [2]: 14% | Population Mitochondria Different-Phenotype (%) [2]: 13% | Population Mitotic Cells (%) [2]: 12% | Population Normal (%) [2]: 100% | Population Pyknosed Nuclei (%) [2]: 7% | Population Tubulin-Different-Phenotype (%) [2]: 13% | Total Cell Count [2]: 107 | Population Apoptotic (%) [3]: 93% | Population Fragmented Nuclei (%) [3]: 54% | Population Healthy Nuclei (%) [3]: 38% | Population Hoechst High Intensity Objects (%) [3]: 0% | Population Membrane Permeable-Phenotype (%) [3]: 65% | Population Mitochondria Different-Phenotype (%) [3]: 95% | Population Mitotic Cells (%) [3]: 6% | Population Normal (%) [3]: 99% | Population Pyknosed Nuclei (%) [3]: 7% | Population Tubulin-Different-Phenotype (%) [3]: 82% | Total Cell Count [3]: 213 | Population Apoptotic (%) [4]: 100% | Population Fragmented Nuclei (%) [4]: 62% | Population Healthy Nuclei (%) [4]: 31% | Population Hoechst High Intensity Objects (%) [4]: 2% | Population Membrane Permeable-Phenotype (%) [4]: 70% | Population Mitochondria Different-Phenotype (%) [4]: 100% | Population Mitotic Cells (%) [4]: 0% | Population Normal (%) [4]: 97% | Population Pyknosed Nuclei (%) [4]: 6% | Population Tubulin-Different-Phenotype (%) [4]: 85% | Total Cell Count [4]: 132 | Population Apoptotic (%) [5]: 92% | Population Fragmented Nuclei (%) [5]: 28% | Population Healthy Nuclei (%) [5]: 64% | Population Hoechst High Intensity Objects (%) [5]: 1% | Population Membrane Permeable-Phenotype (%) [5]: 10% | Population Mitochondria Different-Phenotype (%) [5]: 6% | Population Mitotic Cells (%) [5]: 7% | Population Normal (%) [5]: 98% | Population Pyknosed Nuclei (%) [5]: 6% | Population Tubulin-Different-Phenotype (%) [5]: 7% | Total Cell Count [5]: 200 | Population Apoptotic (%) [6]: 100% | Population Fragmented Nuclei (%) [6]: 29% | Population Healthy Nuclei (%) [6]: 60% | Population Hoechst High Intensity Objects (%) [6]: 4% | Population Membrane Permeable-Phenotype (%) [6]: 5% | Population Mitochondria Different-Phenotype (%) [6]: 12% | Population Mitotic Cells (%) [6]: 0% | Population Normal (%) [6]: 95% | Population Pyknosed Nuclei (%) [6]: 10% | Population Tubulin-Different-Phenotype (%) [6]: 6% | Total Cell Count [6]: 124 | Population Apoptotic (%) [7]: 100% | Population Fragmented Nuclei (%) [7]: 46% | Population Healthy Nuclei (%) [7]: 42% | Population Hoechst High Intensity Objects (%) [7]: 4% | Population Membrane Permeable-Phenotype (%) [7]: 85% | Population Mitochondria Different-Phenotype (%) [7]: 96% | Population Mitotic Cells (%) [7]: 0% | Population Normal (%) [7]: 95% | Population Pyknosed Nuclei (%) [7]: 11% | Population Tubulin-Different-Phenotype (%) [7]: 90% | Total Cell Count [7]: 205 | Population Apoptotic (%) [8]: 90% | Population Fragmented Nuclei (%) [8]: 69% | Population Healthy Nuclei (%) [8]: 23% | Population Hoechst High Intensity Objects (%) [8]: 10% | Population Membrane Permeable-Phenotype (%) [8]: 96% | Population Mitochondria Different-Phenotype (%) [8]: 100% | Population Mitotic Cells (%) [8]: 10% | Population Normal (%) [8]: 89% | Population Pyknosed Nuclei (%) [8]: 7% | Population Tubulin-Different-Phenotype (%) [8]: 100% | Total Cell Count [8]: 148 | Population Apoptotic (%) [9]: 87% | Population Fragmented Nuclei (%) [9]: 36% | Population Healthy Nuclei (%) [9]: 52% | Population Hoechst High Intensity Objects (%) [9]: 4% | Population Membrane Permeable-Phenotype (%) [9]: 6% | Population Mitochondria Different-Phenotype (%) [9]: 4% | Population Mitotic Cells (%) [9]: 12% | Population Normal (%) [9]: 95% | Population Pyknosed Nuclei (%) [9]: 10% | Population Tubulin-Different-Phenotype (%) [9]: 3% | Total Cell Count [9]: 231 | Population Apoptotic (%) [10]: 100% | Population Fragmented Nuclei (%) [10]: 40% | Population Healthy Nuclei (%) [10]: 47% | Population Hoechst High Intensity Objects (%) [10]: 5% | Population Membrane Permeable-Phenotype (%) [10]: 19% | Population Mitochondria Different-Phenotype (%) [10]: 7% | Population Mitotic Cells (%) [10]: 0% | Population Normal (%) [10]: 94% | Population Pyknosed Nuclei (%) [10]: 12% | Population Tubulin-Different-Phenotype (%) [10]: 9% | Total Cell Count [10]: 147 | Population Apoptotic (%) [11]: 96% | Population Fragmented Nuclei (%) [11]: 53% | Population Healthy Nuclei (%) [11]: 30% | Population Hoechst High Intensity Objects (%) [11]: 18% | Population Membrane Permeable-Phenotype (%) [11]: 91% | Population Mitochondria Different-Phenotype (%) [11]: 90% | Population Mitotic Cells (%) [11]: 3% | Population Normal (%) [11]: 81% | Population Pyknosed Nuclei (%) [11]: 15% | Population Tubulin-Different-Phenotype (%) [11]: 93% | Total Cell Count [11]: 243 | Population Apoptotic (%) [12]: 100% | Population Fragmented Nuclei (%) [12]: 76% | Population Healthy Nuclei (%) [12]: 19% | Population Hoechst High Intensity Objects (%) [12]: 15% | Population Membrane Permeable-Phenotype (%) [12]: 100% | Population Mitochondria Different-Phenotype (%) [12]: 96% | Population Mitotic Cells (%) [12]: 0% | Population Normal (%) [12]: 84% | Population Pyknosed Nuclei (%) [12]: 4% | Population Tubulin-Different-Phenotype (%) [12]: 100% | Total Cell Count [12]: 173
